Runt-SMMHC FRET: inhibitors of RUNX1 Runt–CBFb-SMMHC binding, primary screen, biochemical, FRET, Cerulean-Runt, Venus-CBFb-SMMHC, uHTS; 220,000 compounds, 0.74% hits; Cerulean-Runt/Venus-CBFb-SMMHC FRET ratio 530/480, 1 h; inhibition, % at 20 µM; Runt-related transcription factor 1 (Homo sapiens) + Core-binding factor subunit beta …;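 active = mean inhibition across duplicate retests at 20 µM reaching about 50%, limit read from the data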;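 note: inhibitors lower the FRET ratio by blocking Runt binding to CBFb-SMMHC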
MEX-5 binding: MEX-5 zinc finger RNA-binding disruptors – biochemical, C. elegans, fluorescence polarization, MLPCN library, primary screen; Zinc finger protein mex-5 (Caenorhabditis elegans), Q9XUB2; MEX-5/FITC-TCR2 RNA binding; active compounds read low; activity score (negative = inhibition of binding), % at 10 µM; 300,000 compounds, 0.38% hits;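 active = inhibition past about -25% in most replicates, and total fluorescence under double the plate's negative control median, limit read from the data; inconclusive = replicates evenly split on the limit, or fluorescence at least double controls; inactive = too little inhibition in most replicates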
RanGTP-Impb inh: inhibitors of RanGTP-importin-beta interaction, primary screen, biochemical, FRET, CFP-Ran, YFP-importin-beta, homogeneous; Ran GTPase (GTP-bound) - importin-beta complex; cell-free CFP-Ran/YFP-importin-beta FRET ratio; inhibition, % (concentration not given with the values); 300,000 compounds, 1.1% hits; AID 2216, 2009;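 active = more than half of the replicate wells show a fall in the fluorescence ratio signal beyond about 16%, limit read from the data, passing the limit was not always enough; inconclusive = exactly half of the replicate wells pass the set limit; inactive = fewer than half of replicates pass the limit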
Runt-CBFb FRET: inhibitors of RUNX1 Runt–CBFb binding, primary screen, biochemical, FRET, Cerulean-Runt, Venus-CBFb, uHTS; Runt-related transcription factor 1 (Homo sapiens) + Core-binding factor subunit beta …; Cerulean-Runt/Venus-CBFb FRET ratio 530/480, 1 h; inhibition, % at 20 µM; 220,000 compounds, 0.46% hits;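 active = inhibition over about 50% at 20 µM in the single-dose screen, limit read from the data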
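Measured by: fluorescence energy transfer, 422 nm excitation, 530/480 nm emission; test system: Cerulean-tagged RUNX1 Runt domain (FRET donor) fusion protein; buffer or medium: Tris pH 7.5 buffer with BSA; compound: one dose, 20 µM compound, 1% DMSO; times: two 1 h room-temperature incubations shielded from light; benchmarks: unlabeled CBFb 5 µM, positive control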
KLK7 zymogen act: proKLK7 zymogen activators, primary screen, biochemical, fluorescence intensity; Kallikrein-7 (Homo sapiens), P49862; purified proKLK7, EDANS-DABCYL substrate fluorescence; 100% is mature enzyme control, 0% vehicle; activation, % at 7 µM; 370,000 compounds, 0.9% hits;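 active = activation above the mean of all tested compounds plus 3 SD, computed per campaign excluding outliers beyond control limits, cut at about 13% in these data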
Target sequence (P49862 whole entry, looked up): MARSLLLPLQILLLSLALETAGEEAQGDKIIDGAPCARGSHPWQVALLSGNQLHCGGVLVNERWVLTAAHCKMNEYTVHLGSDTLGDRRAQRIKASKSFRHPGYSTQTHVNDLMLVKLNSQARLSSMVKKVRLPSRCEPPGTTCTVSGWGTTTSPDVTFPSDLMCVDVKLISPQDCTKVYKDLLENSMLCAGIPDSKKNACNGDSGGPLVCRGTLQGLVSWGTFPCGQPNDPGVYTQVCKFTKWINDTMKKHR
Numbers stand for hits; i = inactive; ? = inconclusive; nt = not tested or not shown. Only some compounds are listed: those with a hit (about 2.1% of all), similar ones and a draw of the others.

SMILES | Runt-SMMHC FRET | MEX-5 binding | RanGTP-Impb inh | Runt-CBFb FRET | KLK7 zymogen act
CC(=O)c1sc2nc(C)cc(C)c2c1N | 78 | i | i | i | i
CN1C=C/C(=C\c2cc[n+](C)c3ccccc23)c2ccccc21 | i | -67 | i | nt | i
Cc1ccc(/C=C2\Oc3cc(OCC(=O)NN)ccc3C2=O)o1 | nt | i | 54 | nt | i
O=C(OC12CCCN(C1)/C(=C/c1cccnc1)C2)C1CCCCC1 (configuration not stated) | nt | nt | nt | nt | i
CCCCn1c(N)c(N(CCOC)C(=O)CN2C(=O)c3ccccc3C2=O)c(=O)[nH]c1=O | nt | i | i | nt | i
CCN(CC)c1ccc(/C=C(\C#N)C(=O)NCc2ccco2)cc1 | 59.6 | nt | nt | i | i
O=c1ccn([C@@H]2O[C@H](CNS(=O)(=O)c3csc(-c4ccno4)c3)[C@@H](O)[C@H]2O)c(=O)[nH]1 | nt | nt | nt | nt | i
O=C(NCCCN1CCOCC1)C(=O)NCc1ccccc1 | i | i | i | i | i
O=C(CN1C(=O)CCSc2ccccc21)Nc1cccc(Cl)c1F | nt | nt | nt | nt | i
CCNC(=S)NC(=NCc1cccnc1)Nc1nc(C)cc(C)n1 | nt | i | 19.1 | nt | i
COc1ccc(-n2cc(CNCc3cnc4ccccn34)c(-c3cccc(F)c3)n2)cc1 | i | -37 | i | i | i
Cc1cccc(-n2c(N)c(C(=O)NCCN3CCOCC3)c3nc4ccccc4nc32)c1 | 60.9 | i | 84.7 | 79.2 | i
C=CCOc1c(Br)cc(C2C3=C(CCCC3=O)N(C)C3=C2C(=O)CCC3)cc1OCC | nt | i | 101 | 96 | i
Cc1oc2cc(O)cc(O)c2c(=O)c1-c1ccc2c(c1)OCCCO2 | i | i | i | i | i
CC(C)C[C@@H]1COc2cc(Br)ccc2S(=O)(=O)N1Cc1cn(CCC2OCCO2)nn1 | nt | nt | nt | nt | i
COc1ccc(/C(O)=C/c2nc3ccccc3n(-c3ccccc3)c2=O)cc1 | i | ? | 46.7 | i | i
CN(C)S(=O)(=O)c1cccc(NC(=S)N/N=C/c2ccc(O)c(O)c2O)c1 | i | -48 | i | i | i
COC(=O)Nc1ccc(S(=O)(=O)N2CCC(C(=O)NCc3ccc4c(c3)OCO4)CC2)cc1 | nt | nt | nt | nt | i
CCCN1C(=O)/C(=C/c2ccc(C)o2)SC1=Nc1ccc(OC)cc1 | i | -72 | i | i | i
CCOC(=O)/C(O)=C(\C#N)c1nc2ccccc2[nH]1 | 74 | i | i | i | i
CCC(=O)Nc1cccc(C2=NOC3(C2)C[C@@H](C(N)=O)N(C(=O)C(c2ccccc2)c2ccccc2)C3)c1 (some centres not stated) | i | i | 26 | i | i
CCN1C[C@@H]2[C@@H]3C(=O)N(C)C(=O)[C@@H]3[C@](CC)(C1=O)N2C(=O)c1ccc(F)cc1 | nt | nt | nt | nt | i
CCOc1ccc(NC(=O)c2ccc3c(c2)OCCO3)cc1S(=O)(=O)N(CC)CC | nt | nt | nt | nt | i
Nc1ccc2[nH]ncc2c1 | 57 | i | ? | i | i
CC(C)(C)OC(=O)NCCCCC1=CC2=CC(=O)C(C)(OC(=O)c3cnc4ccccc4n3)C(=O)C2=CO1 (configuration not stated) | nt | -28.3 | i | nt | nt
SMILES | Runt-SMMHC FRET | MEX-5 binding | RanGTP-Impb inh | Runt-CBFb FRET | KLK7 zymogen act
CN(CCC1CCOCC1)C(=O)C1CCC(=O)N(CCc2ccccc2)C1 (configuration not stated) | nt | i | ? | nt | i
COc1ccc(CCNC2CC(=O)N(CCc3ccccc3)C2=O)cc1OC (configuration not stated) | i | i | ? | i | i
Cc1onc(-c2ccccc2)c1C(=O)Nc1sc2c(c1C#N)CCC2 | i | i | 46 | i | i
COc1ccc(CCn2c(=N)c(S(=O)(=O)c3ccc(Cl)cc3)cc3c(=O)n4ccccc4nc32)cc1 | nt | i | i | nt | i
Cc1cccc(Nc2nc(Cl)ncc2F)c1C | nt | i | i | nt | i
O=C(O)COc1ccc2c(c1)O/C(=C\c1ccco1)C2=O | nt | i | 25 | nt | i
O=c1c2ccccc2sn1-c1ccccc1 | 57 | i | i | i | i
Cc1cccc(Oc2coc3cc(O)ccc3c2=O)c1 | nt | i | i | nt | i
